DDE Tn7 FP inh – inhibitors of Tn7 peptide binding to fibrin DD(E), primary screen, biochemical, fluorescence polarization, human fibrin, Tn7 probe; AID 720508, 2013; inhibition, % at 8.3 µM; 0.13% of 370,000 active; Fibrinogen beta chain (Homo sapiens), P02675; FP displacement of FITC-Tn7 peptide from fibrin DD(E); 0% = median of compound wells per plate;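 active = inhibition above the mean of compounds falling within the control limits plus 3 SD of them, cut at about 14% in these data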;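 also: 0% = plate median of compound wells and 100% = 10 µM Aha-Tn7 peptide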
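system = human fibrin DD(E) protein | quantity = DD(E) 2 µM final | medium = Tris/NaCl/CaCl2 buffer, pH 7.8 | also added = labelled Tn7 tracer, 0.1 µM | compound dosing = single point at 8.3 µM | timing = compound with protein 10 min, then 3 h after probe, room temperature | signal = FP measurement | benchmarks = Aha-Tn7 high control | repeats = one replicate per compound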
UHRF1 binding – UHRF1 methylated DNA binding inhibitors, primary screen, counter-screen for MBD2 inhibitor project, biochemical, TR-FRET, human UHRF1, single concentration. E3 ubiquitin-protein ligase UHRF1 (Homo sapiens), Q96T88. UHRF1 binding to methylated oligo. inhibition, % at 4.4 µM. 0.75% of 370,000 active;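 also: UHRF1 SRA domain binding a hemimethylated CpG hairpin DNA probe; 0% = median of test compound wells and 100% = reference inhibitor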
Target sequence (Q96T88 whole entry, looked up, the tested form may be a part): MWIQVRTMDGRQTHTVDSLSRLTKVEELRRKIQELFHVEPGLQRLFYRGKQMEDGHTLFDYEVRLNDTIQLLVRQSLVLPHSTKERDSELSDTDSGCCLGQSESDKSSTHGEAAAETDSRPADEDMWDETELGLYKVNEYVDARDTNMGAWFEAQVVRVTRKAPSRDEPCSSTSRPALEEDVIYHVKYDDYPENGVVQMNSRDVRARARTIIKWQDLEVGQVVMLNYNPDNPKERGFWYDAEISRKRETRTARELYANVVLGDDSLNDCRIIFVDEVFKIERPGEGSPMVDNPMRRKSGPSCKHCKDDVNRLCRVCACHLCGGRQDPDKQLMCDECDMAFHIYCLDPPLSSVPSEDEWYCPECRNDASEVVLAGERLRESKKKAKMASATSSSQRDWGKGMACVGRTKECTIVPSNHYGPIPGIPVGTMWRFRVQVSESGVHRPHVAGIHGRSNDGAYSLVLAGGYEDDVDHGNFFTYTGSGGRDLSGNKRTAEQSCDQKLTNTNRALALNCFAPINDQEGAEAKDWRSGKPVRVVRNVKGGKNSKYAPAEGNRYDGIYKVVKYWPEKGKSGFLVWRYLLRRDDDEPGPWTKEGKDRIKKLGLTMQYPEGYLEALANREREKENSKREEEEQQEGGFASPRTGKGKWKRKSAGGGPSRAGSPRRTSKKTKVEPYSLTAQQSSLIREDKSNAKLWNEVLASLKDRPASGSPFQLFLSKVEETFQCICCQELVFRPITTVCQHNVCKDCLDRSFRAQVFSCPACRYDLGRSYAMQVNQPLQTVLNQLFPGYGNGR
DDE Tn6 FP inh – inhibitors of Tn6 peptide binding to fibrin DD(E), primary screen, biochemical, fluorescence polarization, human fibrin, Tn6 probe; Fibrin DD(E) TRITC-Tn6 fluorescence polarization displacement; 0.21% of 370,000 active; Fibrinogen beta chain (Homo sapiens), P02675; inhibition, % at 8.3 µM;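 active = inhibition above a per-campaign cutoff: mean of compounds within control limits plus 3 SD, cut at about 15% in these data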;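 also: 0% = median of all compound wells on the plate and 100% = blocking peptide control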
LEDGF integ inh – blockers of LEDGF/p75-dependent integrase strand transfer – biochemical, TR-FRET, high throughput, primary screen; TR-FRET IN-LEDGF/p75 DNA integration, Eu/Cy5; HIV-1 integrase (with human LEDGF/p75); inhibition, % at 3.7 µM; 0.64% of 370,000 active;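 active = inhibition above the screen-wide mean plus 3 SD, cut at about 13% in these data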;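 also: signal is the Cy5 over europium emission ratio at 671 and 618 nm; 0% = plate median of compound wells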
TDP2 absorb – human TDP2 enzyme inhibitors, primary screen, biochemical, epi absorbance, recombinant enzyme; AID 720702, 2013; T5PNP hydrolysis, p-nitrophenol absorbance 415 nm; inhibition, % at 12.8 µM; 0.34% of 370,000 active;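 active = inhibition above the mean of all tested compounds plus 3 SD, set per campaign, cut at about 25% in these data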;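 also: 0% = DMSO with enzyme and 100% = buffer with substrate but no TDP2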
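Test system: Human TDP2 enzyme | Reagent: 5 mM T5PNP | Compound dosing: 12.8 µM single point, 1% DMSO | Incubation: Enzyme reaction with compound for 2 h at 37 °C | Technique: p-Nitrophenol epi absorbance | Read-out: % inhibition relative to enzyme-containing and enzyme-free wells | Benchmarks: High control without enzyme, low control DMSO plus TDP2 | Replicates: Singlicate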
MBD2 DNA inh – inhibitors of MBD2 binding to methylated DNA, primary screen, biochemical, TR-FRET, DNA-binding domain, human. 0.31% of 370,000 active. MBD2 binding to methylated oligonucleotide. inhibition, % at 4.4 µM. Methyl-CpG-binding domain protein 2 (Homo sapiens), Q9UBB5. AID 686964, 2013; in the data active = inhibition above about 13%
UHRF1 ctr MBD2 – UHRF1 methylated DNA binding inhibitors, counter-screen for MBD2 inhibitor project, biochemical, TR-FRET, human UHRF1; shares compounds with MBD2 DNA inh; UHRF1 binding to methylated oligonucleotide; inhibition, % at 4.4 µM; 25% of 1,000 active; AID 720530, 2013;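 also: UHRF1 SRA domain binding a labeled hemimethylated CpG hairpin DNA; 0% = vehicle only and 100% = reference inhibitor with vehicle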
MBD2 confirm – inhibitors of MBD2 binding to methylated DNA, confirmation, biochemical, TR-FRET, DNA-binding domain, human; 26% of 1,000 active; TR-FRET MBD2-DBD binding to methylated oligonucleotide; inhibition, % at 4.4 µM; shares compounds with MBD2 DNA inh; in the data active = inhibition above about 14%
Numbers without * were called inactive; x = no result given. Shown are actives, neighbours in structure and some others; about 1.9% of the full set was active somewhere. Rule as the data show it, unless noted: active = inhibition above about 21%; inactive = the rest.

SMILES	DDE Tn7 FP inh	UHRF1 binding	DDE Tn6 FP inh	LEDGF integ inh	TDP2 absorb	MBD2 DNA inh	UHRF1 ctr MBD2	MBD2 confirm
Nc1ccn([C@@H]2O[C@H](C(=O)N[C@H](Cc3ccccc3)C(=O)N3CCSC3)[C@@H](O)[C@H]2O)c(=O)n1	-1	-3	3	1	0	2	x	x
COCCn1c(-c2ccc(OC)cc2)nc2ccccc21	0	-1	-1	-3	7	0	x	x
CCOC(=O)C1=NN(C(C)=O)C2(CC(=O)N(c3cccc(C)c3)C2=O)C1 (centres undefined)	1	0	-7	-2	-4	19*	7	5
O=C(C1=C(O)C(=O)N(CCN2CCOCC2)C1c1ccc(Cl)cc1)c1cc2ccccc2o1 (centres undefined)	3	-2	-2	1	14	16*	6	-2
CCCc1ccc(C(=O)NNC(=O)c2ccc(Br)cc2)cc1	-2	2	0	2	1	15*	8	10
CCN(c1ccccc1)S(=O)(=O)c1cccc(C(=O)NCC2(N(C)C)CCCCC2)c1	-4	11	3	-1	-4	23*	3	9
CC(=O)Nc1ccc(S(=O)(=O)NC(CC(=O)O)c2ccc(OC(C)C)cc2)cc1 (centres undefined)	1	23*	-7	-3	6	17*	11	5
Cc1ccc(C)c2c1cc(C)c1nnc(SCC(=O)N3CCCc4ccccc43)n12	-5	-1	2	-2	6	-3	x	x
O=S1(=O)N[C@H](Cc2ccccc2)COc2cc(N3CCOCC3)ccc21	6	7	-5	-2	4	-1	x	x
O=C(COc1ccc2ccccc2c1Br)Nn1cnnc1	3	17	-3	5	24	19*	4	2
Cc1ccc(O)c(CNc2cccc3cccnc23)c1	1	-3	0	8	6	-4	x	x
O=C(N[C@H](C(=O)N1CCC[C@H]1C(=O)NC1CCCC1)C1CCCCC1)c1cccs1	-1	-1	0	0	-6	-3	x	x
Cc1ccc(NC(=O)OCCN(C)C(=O)Nc2ccc(C)cc2C)c(C)c1	5	2	-6	-2	-9	5	x	x
CSCCCNC(=O)C1CCN(S(=O)(=O)c2ccc3[nH]c(=O)oc3c2)CC1	0	-1	0	2	9	1	x	x
Cc1ccc(C(=O)NCC(=O)NC2CCC(C)CC2)s1 (centres undefined)	-2	-1	3	0	4	98*	4	1
O=C(Cn1cc(COc2ccc(Br)cc2)nn1)c1ccc(O)cc1	-5	9	-6	-3	1	5	x	x
Cc1nc2ccc(S(=O)(=O)NCC(=O)N(C)Cc3ccccc3F)cc2s1	6	-1	0	-1	1	4	x	x
c1cc(N2CCCCC2)nc(N2CCCCC2)n1	1	4	2	3	-4	3	x	x
CCCCCNC(=O)N[C@H](C(=O)O)C(C)C	5	1	0	2	7	16*	8	5
COC(=O)C[C@@H]1CC[C@H]2[C@@H](COc3ccc(NC(=O)Nc4ccc(C)cc4)cc3C(=O)N2C)O1	-4	3	-3	1	2	-1	x	x
O=C(NCC1CCN(C(=O)C(=O)c2cc3ccccc3o2)CC1)c1cccnc1	5	-3	-2	-1	7	-8	x	x
O=C(C(=O)N1CCC(CNS(=O)(=O)c2ccc3ccccc3c2)CC1)c1cc2ccccc2o1	7	1	1	0	-9	-3	x	x
COC(=O)c1ccccc1S(=O)(=O)NC(=O)[C@H]1O[C@@H](n2ccc(=O)[nH]c2=O)[C@H](O)[C@@H]1O	-5	4	-1	1	-2	-6	x	x
CCc1c(C)nc(SCC(=O)Nc2c(C)n(C)n(-c3ccccc3)c2=O)[nH]c1=O	-2	1	3	2	2	20*	7	1
N#Cc1ccc(Cn2ccc3ccc(-c4ccc5ccn(Cc6ccccc6)c5c4)cc32)cc1	0	-1	-2	-1	-8	-1	x	x
SMILES	DDE Tn7 FP inh	UHRF1 binding	DDE Tn6 FP inh	LEDGF integ inh	TDP2 absorb	MBD2 DNA inh	UHRF1 ctr MBD2	MBD2 confirm
C/C=C(\C)C(=O)Nc1cccc(C2=NOC3(C2)C[C@H](C(N)=O)N(C(=O)c2cc([N+](=O)[O-])cc([N+](=O)[O-])c2)C3)c1 (some centres undefined)	-1	-2	6	-1	10	-3	x	x
COc1ccc(CN(C)C(=O)[C@@H](Cc2ccccc2)NC(=O)[C@H]2O[C@@H](n3ccc(N)nc3=O)[C@H](O)[C@@H]2O)cc1OC	8	-2	-5	2	-3	-3	x	x
COc1ccc(S(=O)(=O)N2CCN(C(=O)c3cc4c(s3)CCC4)CC2)cc1	0	46*	3	7	-6	22*	46*	43*
CC[N+](CC)(CC)CCCCOc1ccc2c(c1)C(=O)c1cc(OCCCC[N+](CC)(CC)CC)ccc1-2	-5	31*	4	1	7	21*	49*	32*
O=C(N/N=C/C=C/c1ccccc1)c1cc(C2CC2)[nH]n1	-7	-2	-10	0	-4	21*	1	0
COC(=O)c1cc(Br)c(=O)n(-c2ccccn2)c1	4	37*	-4	1	1	-6	x	x
Cn1c(NC(=O)/C=C/c2c(F)cccc2Cl)cc(=O)n(C)c1=O	-4	-4	6	6	8	1	x	x
COc1ccc(CC(=O)Nc2cc(Cl)ccc2C(=O)O)cc1	-3	1	1	4	-2	3	x	x
Cc1ccc(-c2cc(NC(=O)Cc3c[nH]c4ccccc34)ccc2N(C)c2cccnc2)cc1	-6	1	-4	6	5	1	x	x

From PubChem
